From ChEMBL document CHEMBL1143739, “SAR study of bicyclo[4.1.0]heptanes as melanin-concentrating hormone receptor R1 antagonists: taming hERG” (Bioorg Med Chem, 2007)

Key:
[1] = target: Melanin-concentrating hormone receptor 1 (Homo sapiens, UniProt Q99705); assay: Displacement of [125I]MCH from MCHR1 expressed in CHO cells; assay type: cell-based
Method in brief: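 Human MCH R1, CHO cell membranes (0.1 mg/mL) on SPA beads (1 mg/mL). Buffer: 25 mM HEPES, 10 mM MgCl2, 5 mM MnCl2, 0.1% BSA, pH 7.4. Incubation 2–4 h at room temperature, scintillation count. Ki by non-linear regression; mean ± range of two determinations, each in quadruplicate.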

[2] = target: T1, hERG (KCNH2) (Homo sapiens, UniProt Q12809); assay: Inhibition of hERG expressed in CHO cells at 5 ug/mL by rubidium efflux assay; assay type: toxicity, cell-based; conditions: CHO cells that express hERG
Method in brief: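 hERG-CHO cells plated 24 h, then loaded 3 h in HEPES-buffered saline with 5.4 mM RbCl. Compound added and equilibrated 30 min at 37 °C. Cells washed three times in Rb-free saline (5.4 mM KCl), then depolarized 5 min with 45.4 mM KCl.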

[3] = target: T1, hERG (KCNH2); assay: Inhibition of hERG expressed in CHO cells at […] by rubidium efflux assay; assay type: toxicity, cell-based; conditions: CHO cells that express hERG

T1 sequence (Q12809 whole entry): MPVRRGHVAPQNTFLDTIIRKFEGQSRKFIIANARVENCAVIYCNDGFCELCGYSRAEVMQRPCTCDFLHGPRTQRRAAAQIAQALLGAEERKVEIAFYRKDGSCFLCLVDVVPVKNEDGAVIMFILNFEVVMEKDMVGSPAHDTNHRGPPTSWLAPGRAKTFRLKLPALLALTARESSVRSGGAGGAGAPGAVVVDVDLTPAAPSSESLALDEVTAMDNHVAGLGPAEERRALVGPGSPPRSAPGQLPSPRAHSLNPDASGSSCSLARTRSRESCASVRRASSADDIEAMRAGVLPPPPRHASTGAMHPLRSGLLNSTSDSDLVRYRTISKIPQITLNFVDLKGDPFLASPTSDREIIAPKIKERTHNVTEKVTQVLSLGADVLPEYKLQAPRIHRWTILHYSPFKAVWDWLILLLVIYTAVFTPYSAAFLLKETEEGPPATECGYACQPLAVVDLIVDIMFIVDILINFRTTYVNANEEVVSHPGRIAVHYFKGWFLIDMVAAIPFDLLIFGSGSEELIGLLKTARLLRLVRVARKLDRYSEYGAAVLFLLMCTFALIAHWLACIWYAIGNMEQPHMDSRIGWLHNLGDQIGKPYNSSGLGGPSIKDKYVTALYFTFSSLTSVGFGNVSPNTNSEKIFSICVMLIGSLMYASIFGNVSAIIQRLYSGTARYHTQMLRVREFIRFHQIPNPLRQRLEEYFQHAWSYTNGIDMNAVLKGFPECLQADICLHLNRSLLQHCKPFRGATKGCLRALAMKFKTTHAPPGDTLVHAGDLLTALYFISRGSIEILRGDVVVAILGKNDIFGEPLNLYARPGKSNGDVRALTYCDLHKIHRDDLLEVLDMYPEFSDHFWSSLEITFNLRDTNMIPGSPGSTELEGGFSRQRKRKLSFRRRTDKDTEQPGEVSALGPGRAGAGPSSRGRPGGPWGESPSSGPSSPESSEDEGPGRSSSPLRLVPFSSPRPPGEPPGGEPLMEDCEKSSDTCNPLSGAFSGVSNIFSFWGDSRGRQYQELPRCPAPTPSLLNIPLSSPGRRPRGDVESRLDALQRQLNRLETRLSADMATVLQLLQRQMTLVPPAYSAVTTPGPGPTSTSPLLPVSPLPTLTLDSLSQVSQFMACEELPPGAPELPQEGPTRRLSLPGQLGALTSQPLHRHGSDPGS
Sequence of Melanin-concentrating hormone receptor 1 (Q99705 whole entry): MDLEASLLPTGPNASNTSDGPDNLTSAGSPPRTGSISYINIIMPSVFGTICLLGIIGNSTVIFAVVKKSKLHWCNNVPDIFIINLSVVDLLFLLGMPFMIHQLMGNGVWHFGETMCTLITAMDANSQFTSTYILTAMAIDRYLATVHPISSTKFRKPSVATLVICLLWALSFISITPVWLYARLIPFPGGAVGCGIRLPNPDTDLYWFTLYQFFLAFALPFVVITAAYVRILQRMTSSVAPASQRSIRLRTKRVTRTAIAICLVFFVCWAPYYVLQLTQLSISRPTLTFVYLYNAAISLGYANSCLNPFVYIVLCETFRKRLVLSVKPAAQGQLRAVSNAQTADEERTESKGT

SMILES	Ki [1] [µM]	inhibition at 5 ug/mL [2] [%]	inhibition at […] [3] [%]
CC(C)N(CCN(C(=O)Nc1cc(Cl)nc(Cl)c1)[C@@H]1CC[C@]2(c3cccc(C#N)c3)CC2C1)C(C)C (stereo in doubt; 13)	0.0024	59	–
CC(C)N(CCN(C(=O)Nc1ccc(F)c(Cl)c1)[C@@H]1CC[C@]2(c3cccc(CN)c3)CC2C1)C(C)C (stereo not given in full)	0.0023	32	22
N#Cc1cccc([C@]23CC[C@@H](N(CCN4CC[C@@H](O)C4)C(=O)Nc4cc(F)cc(F)c4)CC2C3)c1 (stereo not given in full)	0.015	–	–
CCN(CC)Cc1cccc([C@]23CC[C@@H](N(CCN(C(C)C)C(C)C)C(=O)Nc4ccc(F)c(Cl)c4)CC2C3)c1 (stereo not given in full)	0.046	30	15
CCO/N=C/c1cccc([C@]23CC[C@@H](N(CCN(C(C)C)C(C)C)C(=O)Nc4ccc(F)c(Cl)c4)CC2C3)c1 (stereo not given in full)	0.029	–	–
N#Cc1cccc([C@]23CC[C@@H](N(CCN4CCCCCC4)C(=O)Nc4ccc(F)c(Cl)c4)CC2C3)c1 (stereo not given in full)	0.015	–	–
CC(C)N(CCN(C(=O)Nc1ccc(F)c(Cl)c1)[C@@H]1CC[C@]2(c3cccc(CN4CC[C@H](O)C4)c3)CC2C1)C(C)C (stereo not given in full)	0.021	-1	-4
CC(=O)NC1CCN(CCN(C(=O)Nc2ccc(F)c(Cl)c2)[C@@H]2CC[C@]3(c4cccc(C#N)c4)CC3C2)C1 (stereo not given in full)	0.023	–	–
CC(C)N(CCN(C(=O)Nc1ccc(F)c(Cl)c1)[C@@H]1CC[C@]2(c3cccc(CN(C)C)c3)CC2C1)C(C)C (stereo not given in full)	0.013	5	-1
COC(=O)c1cccc([C@]23CC[C@@H](N(CCN(C(C)C)C(C)C)C(=O)Nc4ccc(F)c(F)c4)CC2C3)c1 (stereo not given in full)	–	85	57
CC(C)N(CCN(C(=O)Nc1ccc(F)c(Cl)c1)[C@@H]1CC[C@]2(c3cccc(CO)c3)CC2C1)C(C)C (stereo not given in full)	0.048	67	43
CC(C)N(CCN(C(=O)Nc1ccc(F)c(F)c1)[C@@H]1CC[C@]2(c3ccccc3)CC2C1)C(C)C (stereo not given in full)	0.092	–	–
N#Cc1cccc([C@]23CC[C@@H](N(CCN4CC[C@@H](O)C4)C(=O)Nc4ccc(F)c(F)c4)CC2C3)c1 (stereo not given in full)	0.02	–	–
CC(C)N(CCN(C(=O)Nc1ccc(F)c(F)c1)[C@@H]1CC[C@]2(c3cccc(Br)c3)CC2C1)C(C)C (stereo not given in full)	0.0078	–	–
N#Cc1ncc(C2=CCC(N(CCN3CCCC3)C(=O)Nc3ccc(F)c(Cl)c3)CC2)s1 (stereo not given)	0.057	–	–
Cc1ccc(C2=CCC(N(CCN3CCCC3)C(=O)Nc3ccc(F)c(Cl)c3)CC2)s1 (stereo not given)	0.085	12	–
COc1cccc(NC(=O)N(CCN2CC[C@@H](O)C2)[C@@H]2CC[C@]3(c4cccc(C#N)c4)CC3C2)c1 (stereo not given in full)	0.373	–	–
CCS(=O)(=O)N1CCC(CN(C(=O)Nc2ccc(F)c(F)c2)[C@@H]2CC[C@]3(c4cccc(C#N)c4)CC3C2)CC1 (stereo not given in full)	0.021	59	25
CC(C)N(CCN(C(=O)Nc1ccc(F)c(Cl)c1)[C@@H]1CC[C@]2(c3cccc(CN4CCN(C)CC4)c3)CC2C1)C(C)C (stereo not given in full)	0.054	13	10

SMILES	Ki [1] [µM]	inhibition at 5 ug/mL [2] [%]	inhibition at […] [3] [%]
CC(C)N(CCN(C(=O)Nc1ccc(F)c(Cl)c1)[C@@H]1CC[C@]2(c3cccc(CNS(C)(=O)=O)c3)CC2C1)C(C)C (stereo not given in full)	0.018	46	17
CC(C)N(CCN(C(=O)Nc1cc(Cl)nc(Cl)c1)[C@@H]1CC[C@]2(c3cccc(C#N)c3)CC2C1)C(C)C (stereo in doubt; 6j)	0.002	–	–
O=C(Nc1ccc(F)c(Cl)c1)N(CCN1CCCC1)C1CC=C(c2cc3ccccc3o2)CC1 (stereo not given)	0.316	–	–
CC(C)N(CCN(C(=O)Nc1ccc(F)c(F)c1)[C@@H]1CC[C@]2(c3cccc(C#N)c3)CC2C1)C(C)C (stereo not given in full)	0.0028	–	–
CC(C)N(CCN(C(=O)Nc1cccc(C#N)c1)[C@@H]1CC[C@]2(c3cccc(C#N)c3)CC2C1)C(C)C (stereo not given in full)	0.0076	–	–
CS(=O)(=O)N1CCC(CCN(C(=O)Nc2ccc(F)c(C(F)(F)F)c2)[C@@H]2CC[C@]3(c4cccc(C#N)c4)CC3C2)CC1 (stereo not given in full)	0.08	20	18
CC(C)N(CCN(C(=O)Nc1ccc(F)c(Cl)c1)[C@@H]1CC[C@]2(c3cccc(C(N)=O)c3)CC2C1)C(C)C (stereo not given in full)	0.142	44	21
CC(C)N(CCN(C(=O)Nc1cccc([N+](=O)[O-])c1)[C@@H]1CC[C@]2(c3cccc(C#N)c3)CC2C1)C(C)C (stereo not given in full)	0.0027	–	–
CNC(=O)N1CCC(CN(C(=O)Nc2ccc(F)c(C(F)(F)F)c2)[C@@H]2CC[C@]3(c4cccc(C#N)c4)CC3C2)CC1 (stereo not given in full)	0.181	18	14
CC(C)N(CCN(C(=O)Nc1cccc(Br)c1)[C@@H]1CC[C@]2(c3cccc(C#N)c3)CC2C1)C(C)C (stereo not given in full)	0.0057	–	–
CC1CCCN1CCN(C(=O)Nc1ccc(F)c(Cl)c1)[C@@H]1CC[C@]2(c3cccc(C#N)c3)CC2C1 (stereo not given in full)	0.016	–	–
N#Cc1cccc([C@]23CC[C@@H](N(CCN4CC[C@@H](O)C4)C(=O)Nc4cccc(Cl)c4)CC2C3)c1 (stereo not given in full)	0.027	–	–
CC(C)N(CCN(C(=O)Nc1cccc(F)c1)[C@@H]1CC[C@]2(c3cccc(C#N)c3)CC2C1)C(C)C (stereo not given in full)	0.0021	–	–
N#Cc1cccc([C@]23CC[C@@H](N(CCN4CC[C@@H](O)C4)C(=O)Nc4cccc([N+](=O)[O-])c4)CC2C3)c1 (stereo not given in full)	0.06	–	–
CCN(CCO)CCN(C(=O)Nc1ccc(F)c(Cl)c1)[C@@H]1CC[C@]2(c3cccc(C#N)c3)CC2C1 (stereo not given in full)	0.011	–	–
N#Cc1cccc([C@]23CC[C@@H](N(CCN4CCCC(CO)C4)C(=O)Nc4ccc(F)c(Cl)c4)CC2C3)c1 (stereo not given in full)	0.015	–	–
CC(C)N(CCN(C(=O)Nc1cccc(Cl)c1)[C@@H]1CC[C@]2(c3cccc(C#N)c3)CC2C1)C(C)C (stereo not given in full)	0.006	–	–
N#Cc1cccc([C@]23CC[C@@H](N(CCN4CC[C@@H](O)C4)C(=O)Nc4ccc5c(c4)OCO5)CC2C3)c1 (stereo not given in full)	0.134	–	–
O=C(Nc1ccc(F)c(Cl)c1)N(CCN1CCCC1)C1CC=C(c2ccc[nH]2)CC1 (stereo not given)	1.97	–	–

SMILES	Ki [1] [µM]	inhibition at 5 ug/mL [2] [%]	inhibition at […] [3] [%]
CC(C)N(CCN(C(=O)Nc1ccc(F)cc1)[C@@H]1CC[C@]2(c3cccc(C#N)c3)CC2C1)C(C)C (stereo not given in full)	0.0104	–	–
O=Cc1ccc(C2=CCC(N(CCN3CCCC3)C(=O)Nc3ccc(F)c(Cl)c3)CC2)o1 (stereo not given)	0.051	47	–
O=C(Nc1ccc(F)c(Cl)c1)N(CCN1CCCC1)C1CC=C(c2cncnc2)CC1 (stereo not given)	0.147	85	–
N#Cc1cccc([C@]23CC[C@@H](N(CCN4CC[C@@H](O)C4)C(=O)Nc4cccc(Br)c4)CC2C3)c1 (stereo not given in full)	0.034	–	–
N#Cc1cccc([C@]23CC[C@@H](N(CCN4CC[C@@H](O)C4)C(=O)Nc4cccc(F)c4)CC2C3)c1 (stereo not given in full)	0.02	–	–
CC1CCCCN1CCN(C(=O)Nc1ccc(F)c(Cl)c1)[C@@H]1CC[C@]2(c3cccc(C#N)c3)CC2C1 (stereo not given in full)	0.015	–	–
N#Cc1cccc(NC(=O)N(CCN2CC[C@@H](O)C2)[C@@H]2CC[C@]3(c4cccc(C#N)c4)CC3C2)c1 (stereo not given in full)	0.092	–	–
N#Cc1cccc([C@]23CC[C@@H](N(CCN4CC[C@@H](O)C4)C(=O)Nc4ccccc4)CC2C3)c1 (stereo not given in full)	0.132	–	–
N#Cc1cccc([C@]23CC[C@@H](N(CCN4CC[C@@H](O)C4)C(=O)Nc4ccc(F)cc4)CC2C3)c1 (stereo not given in full)	0.054	–	–
Cc1cc(C)cc(NC(=O)N(CCN2CC[C@@H](O)C2)[C@@H]2CC[C@]3(c4cccc(C#N)c4)CC3C2)c1 (stereo not given in full)	0.539	–	–
O=C(Nc1ccc(F)c(Cl)c1)N(CCN1CCCC1)C1CC=C(c2ccco2)CC1 (stereo not given)	0.117	–	–
N#Cc1cccc([C@]23CC[C@@H](N(CCN4CC[C@@H](O)C4)C(=O)Nc4ccccc4F)CC2C3)c1 (stereo not given in full)	1.88	–	–
Cc1ccc(NC(=O)N(CCN2CC[C@@H](O)C2)[C@@H]2CC[C@]3(c4cccc(C#N)c4)CC3C2)cc1F (stereo not given in full)	0.048	–	–
N#Cc1cccc([C@]23CC[C@@H](N(CCN4CC[C@@H](O)C4)C(=O)NC4CCCCC4)CC2C3)c1 (stereo not given in full)	2.21	–	–
CC(C)N(CCN(C(=O)Nc1cc(F)cc(F)c1)[C@@H]1CC[C@]2(c3cccc(C#N)c3)CC2C1)C(C)C (stereo not given in full)	0.0045	–	–
N#Cc1cccc([C@]23CC[C@@H](N(CCN4CCOCC4)C(=O)Nc4ccc(F)c(Cl)c4)CC2C3)c1 (stereo not given in full)	0.053	–	–
CN(C)Cc1ncc(C2=CCC(N(CCN3CCCC3)C(=O)Nc3ccc(F)c(Cl)c3)CC2)s1 (stereo not given)	0.648	–	–
N#Cc1cccc([C@]23CC[C@@H](N(CCN4CCC(O)CC4)C(=O)Nc4ccc(F)c(Cl)c4)CC2C3)c1 (stereo not given in full)	0.022	–	–
N#Cc1cccc([C@]23CC[C@@H](N(CC4CCN(C5CCOCC5)CC4)C(=O)Nc4ccc(F)c(Cl)c4)CC2C3)c1 (stereo not given in full)	–	91	75
